Data: ChEMBL document CHEMBL4346701, “Synthesis and biological evaluation of tryptophan-derived rhodanine derivatives as PTP1B inhibitors and anti-bacterial agents” (Eur J Med Chem, 2019)
Converted amounts (≈) assume the structure as drawn. The source made the active and inactive calls. The rule behind the calls is not given here.

Columns and labels:
Escherichia coli = test: Antibacterial activity against Escherichia coli 1924 assessed as reduction in bacterial cell growth incubated for 24 hrs by ELISA; type: functional; conditions: Escherichia coli, 1924, 24 h
How it was run: (§1)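 MIC determined by serial dilution in 96-well microtiter plates. Strains used were E. coli 1924 and P. aeruginosa 2742 (Gram-negative), S. mutans 3289 (Gram-positive) and the fungus C. albicans 7535. Gatifloxacin, moxifloxacin, norfloxacin and oxacillin served as antibacterial reference agents, and fluconazole as the antifungal reference.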

[1] = biological target: T1, Receptor-type tyrosine-protein phosphatase F (Homo sapiens, UniProt P10586); test: Inhibition of human recombinant GST-tagged LAR (catalytic domain 1275 to 1613 residues) expressed in Escherichia coli BL21 (DE3) using pNPP as substrate at 20 ug/ml measured for 2 mins by colorimetric analysis
T1 sequence (P10586 whole entry, the tested form may be a part): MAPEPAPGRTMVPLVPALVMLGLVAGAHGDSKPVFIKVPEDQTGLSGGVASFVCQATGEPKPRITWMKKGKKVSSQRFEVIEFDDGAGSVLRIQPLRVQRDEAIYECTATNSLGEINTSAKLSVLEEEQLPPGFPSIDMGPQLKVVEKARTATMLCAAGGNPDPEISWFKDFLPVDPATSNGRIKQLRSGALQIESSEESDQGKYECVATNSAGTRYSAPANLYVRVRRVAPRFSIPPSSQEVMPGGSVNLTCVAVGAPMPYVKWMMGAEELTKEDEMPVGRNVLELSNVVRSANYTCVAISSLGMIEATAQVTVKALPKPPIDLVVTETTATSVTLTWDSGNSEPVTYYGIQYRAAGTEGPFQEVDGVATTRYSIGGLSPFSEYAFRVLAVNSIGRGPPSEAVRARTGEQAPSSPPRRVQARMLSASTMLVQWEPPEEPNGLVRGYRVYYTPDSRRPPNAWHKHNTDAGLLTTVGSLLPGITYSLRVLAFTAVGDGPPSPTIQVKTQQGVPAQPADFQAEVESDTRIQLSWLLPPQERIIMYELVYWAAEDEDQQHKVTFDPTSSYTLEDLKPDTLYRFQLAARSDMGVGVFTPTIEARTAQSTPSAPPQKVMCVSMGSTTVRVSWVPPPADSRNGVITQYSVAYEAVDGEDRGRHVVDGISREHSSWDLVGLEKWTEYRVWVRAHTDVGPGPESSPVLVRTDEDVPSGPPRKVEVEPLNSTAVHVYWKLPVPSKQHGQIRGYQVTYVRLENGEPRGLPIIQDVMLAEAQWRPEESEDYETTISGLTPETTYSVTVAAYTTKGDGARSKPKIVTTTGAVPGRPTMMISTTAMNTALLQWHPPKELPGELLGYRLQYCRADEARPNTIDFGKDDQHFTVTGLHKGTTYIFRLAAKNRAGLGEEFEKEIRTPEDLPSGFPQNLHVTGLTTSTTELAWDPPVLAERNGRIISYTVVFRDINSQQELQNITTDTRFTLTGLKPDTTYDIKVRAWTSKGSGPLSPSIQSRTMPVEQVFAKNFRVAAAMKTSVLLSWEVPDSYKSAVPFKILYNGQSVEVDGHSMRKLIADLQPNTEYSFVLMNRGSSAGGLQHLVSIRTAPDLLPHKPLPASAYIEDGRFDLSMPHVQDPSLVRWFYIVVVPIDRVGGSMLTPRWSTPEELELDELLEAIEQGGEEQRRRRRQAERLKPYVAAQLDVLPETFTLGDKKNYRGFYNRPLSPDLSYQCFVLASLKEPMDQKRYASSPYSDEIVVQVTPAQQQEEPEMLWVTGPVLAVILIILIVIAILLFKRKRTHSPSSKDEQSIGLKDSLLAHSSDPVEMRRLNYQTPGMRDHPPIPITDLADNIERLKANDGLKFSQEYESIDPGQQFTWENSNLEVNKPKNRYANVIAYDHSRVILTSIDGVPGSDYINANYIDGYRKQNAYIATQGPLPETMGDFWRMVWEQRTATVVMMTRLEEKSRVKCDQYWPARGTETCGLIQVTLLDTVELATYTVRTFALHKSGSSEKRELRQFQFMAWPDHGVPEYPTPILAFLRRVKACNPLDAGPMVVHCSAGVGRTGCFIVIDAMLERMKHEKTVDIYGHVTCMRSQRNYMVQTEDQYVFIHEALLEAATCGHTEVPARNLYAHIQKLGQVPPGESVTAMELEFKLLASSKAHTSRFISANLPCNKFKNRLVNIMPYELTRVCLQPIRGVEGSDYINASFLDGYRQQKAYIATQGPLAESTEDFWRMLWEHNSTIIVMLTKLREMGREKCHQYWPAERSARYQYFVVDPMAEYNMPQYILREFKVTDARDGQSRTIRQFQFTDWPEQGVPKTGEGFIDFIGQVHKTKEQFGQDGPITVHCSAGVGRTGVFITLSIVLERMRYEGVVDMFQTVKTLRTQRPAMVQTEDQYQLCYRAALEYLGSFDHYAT
How it was run: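 Single-concentration screen at 20 µg/mL in the pNPP phosphatase assay.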

Candida albicans = test: Antifungal activity against Candida albicans 7535 assessed as reduction in bacterial cell growth incubated for 24 hrs by ELISA; type: functional; conditions: Candida albicans, 7535, 24 h; how it was run: as §1
[2] = biological target: T2, Tyrosine-protein phosphatase non-receptor type 1 (Homo sapiens, UniProt P18031); test: Inhibition of human recombinant GST-tagged PTP1B expressed in Escherichia coli BL21 (DE3) using pNPP as substrate measured for 2 mins by colorimetric analysis
T2 sequence (P18031 whole entry): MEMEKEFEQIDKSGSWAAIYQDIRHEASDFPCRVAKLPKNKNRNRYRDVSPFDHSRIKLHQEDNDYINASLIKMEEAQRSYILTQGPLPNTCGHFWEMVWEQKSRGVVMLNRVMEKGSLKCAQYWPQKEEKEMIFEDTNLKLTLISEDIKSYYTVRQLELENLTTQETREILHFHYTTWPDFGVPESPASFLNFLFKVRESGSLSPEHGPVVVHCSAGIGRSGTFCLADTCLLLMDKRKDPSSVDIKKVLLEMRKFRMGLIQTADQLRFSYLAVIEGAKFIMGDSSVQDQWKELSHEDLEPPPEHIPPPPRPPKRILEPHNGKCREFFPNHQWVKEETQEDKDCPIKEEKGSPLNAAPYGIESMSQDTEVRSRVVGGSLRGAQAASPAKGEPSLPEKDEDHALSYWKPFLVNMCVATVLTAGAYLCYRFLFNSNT

Staphylococcus aureus [3] = test: Antibacterial activity against Quinolone-resistant Staphylococcus aureus CCARM 3519 assessed as reduction in bacterial cell growth incubated for 24 hrs by ELISA; type: functional; conditions: CCARM 3519, 24 h
How it was run: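 MICs determined by serial dilution in 96-well microtiter plates. The strain panel included Gram-positive S. aureus strains and multidrug-resistant clinical isolates. Gatifloxacin, moxifloxacin, norfloxacin and oxacillin served as antibacterial positive controls.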

Staphylococcus aureus [4] = test: Potency index, ratio of MIC of gatifloxacin to MIC of compound for antibacterial activity against Staphylococcus aureus KCTC503 assessed as reduction in bacterial cell growth incubated for 24 hrs by ELISA; type: functional
[5] = biological target: T3, Tyrosine-protein phosphatase non-receptor type 1 (Homo sapiens) (UniProt P18031); test: Potency index, ratio of IC50 of oleanolic acid to IC50 of compound inhibition of human recombinant GST-tagged PTP1B expressed in Escherichia coli BL21 (DE3) using pNPP as substrate measured for 2 mins by colorimetric analysis
T3 sequence (whole entry): T2 sequence (P18031 whole entry)

[6] = biological target: T2, Tyrosine-protein phosphatase non-receptor type 1; test: Competitive inhibition of human recombinant GST-tagged PTP1B expressed in Escherichia coli BL21 (DE3) using pNPP as substrate assessed as inhibitor constant measured for 2 mins by colorimetric analysis
[7] = biological target: T1, Receptor-type tyrosine-protein phosphatase F; test: Inhibition of human recombinant GST-tagged LAR (catalytic domain 1275 to 1613 residues) expressed in Escherichia coli BL21 (DE3) using pNPP as substrate measured for 2 mins by colorimetric analysis
[8] = biological target: T3, Tyrosine-protein phosphatase non-receptor type 1 (Homo sapiens); test: Competitive inhibition of human recombinant GST-tagged PTP1B expressed in Escherichia coli BL21 (DE3) using pNPP as substrate assessed as increase in Km value measured for 2 mins by colorimetric analysis
[9] = biological target: T3, Tyrosine-protein phosphatase non-receptor type 1 (Homo sapiens); test: Competitive inhibition of human recombinant GST-tagged PTP1B expressed in Escherichia coli BL21 (DE3) using pNPP as substrate assessed as unchanged Vmax value measured for 2 mins by colorimetric analysis
[10] = biological target: T3, Tyrosine-protein phosphatase non-receptor type 1 (Homo sapiens); test: Inhibition of human recombinant GST-tagged PTP1B expressed in Escherichia coli BL21 (DE3) using pNPP as substrate incubated for 4 to 16 mins and measured for 2 mins by colorimetric analysis; conditions: TDE = time-dependent effect
How it was run: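 pNPP used as the phosphatase substrate, with the enzyme assay following earlier published work. IC50 obtained by regression analysis and reported as mean ± SD of three replications.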

| Structure (SMILES) | MIC (Escherichia coli) [µg/mL] | inhibition [1] | MIC (Candida albicans) [µg/mL] | IC50 [2] [nM] | MIC (Staphylococcus aureus [3]) [µg/mL] | Ratio (Staphylococcus aureus [4]) | Ratio IC50 [5] | Ki [6] [nM] | IC50 [7] [nM] | inhibition [8] | inhibition [9] | inhibition [10] |
| --- | --- | --- | --- | --- | --- | --- | --- | --- | --- | --- | --- | --- |
| O=C(O)C(Cc1c[nH]c2ccccc12)N1C(=O)/C(=C/c2ccc3cc(OCc4ccc(Cl)cc4Cl)ccc3c2)SC1=S (stereo unspecified) | 8 (≈ 12.6 µM) | inactive | > 64 | 540 | 8 (≈ 12.6 µM) |  |  |  |  |  |  |  |
| Cc1ccc(COc2ccc3cc(/C=C4\SC(=S)N(C(Cc5c[nH]c6ccccc56)C(=O)O)C4=O)ccc3c2)cc1 (stereo unspecified) | 2 (≈ 3.46 µM) | inactive | > 64 | 640 | 2 (≈ 3.46 µM) | 2 |  |  |  |  |  |  |
| O=C(O)C(Cc1c[nH]c2ccccc12)N1C(=O)/C(=C/c2ccc3cc(OCc4ccc(Br)cc4)ccc3c2)SC1=S (stereo unspecified) | 8 (≈ 12.4 µM) |  | > 64 | 360 | 4 (≈ 6.22 µM) |  | 8 | 70 | 29100 | Active | Active | Tde |
